# Assay results from different studies.
# Each line is one published result; the experiments were not run side by side.
# BTK: Tyrosine-protein kinase BTK (BTK, Homo sapiens, UniProt Q06187)
# AKT2: RAC-beta serine/threonine-protein kinase (AKT2, Homo sapiens, UniProt P31751)
SMILES,target,observed,action,technique,concentration,measurement,value
CCCCC(=O)Nc1ccc(-c2ccc3ncn(CCC)c(=O)c3c2)cn1,"Mast/stem cell growth factor receptor Kit (KIT, Homo sapiens, UniProt P10721, V559D)",binding,,competition with immobilised ligand,0.5 µM,remaining binding,99%
Cc1nc(Nc2ncc(C(=O)Nc3c(C)cccc3Cl)s2)cc(N2CC[C@@H](O)C2)n1,BTK,enzyme activity,inhibitor,mobility shift,1 nM,inhibition,74%
C#Cc1cc(-c2cc(Nc3nc(N[C@@H](C)c4ccc(F)cn4)ncc3Cl)n[nH]2)ccc1C=O,"Mitogen-activated protein kinase kinase kinase 19 (MAP3K19, Homo sapiens, UniProt Q56UN5)",enzyme activity,inhibitor,,0.2 µM,inhibition,3.1%
C1=C/COCc2cc(ccc2OCCN2CCCC2)Nc2nccc(n2)-c2cccc(c2)COC/1,"Myosin light chain kinase, smooth muscle (MYLK, Homo sapiens, UniProt Q15746)",binding,,,0.1 µM,remaining binding,83%
C[C@H](NC(=O)C(=O)Nc1ccccc1C(C)(C)C)C(=O)N[C@@H](CC(=O)O)C(=O)COc1c(F)c(F)cc(F)c1F,"Caspase-4 (Casp4, Mus musculus, UniProt P70343)",enzyme activity,inhibitor,,,kinact/KI,448000 M⁻¹ s⁻¹
Cc1nc(Nc2ncc(C(=O)Nc3c(C)cccc3Cl)s2)cc(N2CC[C@@H](N)C2)n1,BTK,enzyme activity,inhibitor,mobility shift,1 nM,inhibition,71%
COc1ccc2oc(-c3ccc4nc(N)oc4c3)c/c(=N\c3ccccc3NC(=O)CCN)c2c1,"Casein kinase II subunit alpha (CSNK2A1, Homo sapiens, UniProt P68400)",binding,,,1 µM,remaining binding,106%
[2H]c1cc(C)c(NC(=O)c2cnc(Nc3cc(N4CCCCC4)nc(C)n3)s2)c(Cl)c1,BTK,enzyme activity,inhibitor,mobility shift,1 nM,inhibition,90%
Cc1cc(-c2ccnc3[nH]cc(F)c23)cc(F)c1[C@@]1(O)[C@H](C)CN(C2CCS(=O)(=O)CC2)C[C@@H]1C,AKT2,enzyme activity,inhibitor,,0.1 µM,remaining activity,103%
C#Cc1cnc(Nc2ccnc(CO)c2)nc1Nc1ccccc1S(C)(=O)=NC#N (stereo not drawn),"Atypical kinase COQ8A, mitochondrial (COQ8A, Homo sapiens, UniProt Q8NI60)",cell-free assay,,,1 µM,remaining signal,97%
Cc1cc(-c2ccnc3[nH]cc(F)c23)cc(F)c1[C@@]1(O)[C@H](C)CN(C(=O)CN)C[C@@H]1C,AKT2,enzyme activity,inhibitor,,15 nM,remaining activity,94.5%
O=C(COc1ccc(Cl)c(F)c1)NC12CC(NC(=O)c3cnc(C(F)F)cn3)(C1)C2,"Translation initiation factor eIF2B subunit beta/Translation initiation factor eIF2B subunit delta (Homo sapiens, UniProt P49770+Q9UI10)",ligand displacement,,TR-FRET,100 µM,inhibition,100%
[2H]c1cc(C)c(NC(=O)c2cnc(Nc3cc(N4CC[C@H](O)C4)nc(C)n3)s2)c(Cl)c1,BTK,enzyme activity,inhibitor,mobility shift,1 nM,inhibition,72%
N#Cc1ccc(NC(=O)Nc2ccccc2)cc1,"Mast/stem cell growth factor receptor Kit (KIT, Homo sapiens, UniProt P10721, D816V)",cell-free assay,,competition with immobilised ligand,25 µM,remaining binding,89%
Cc1cc(O)c(-c2ccc([C@@H](C)CN(C)C)cc2)c2c1[nH]c(=O)c1sccc12,"Ribosomal protein S6 kinase alpha-5, N-terminal kinase domain (RPS6KA5, Homo sapiens, UniProt O75582)",enzyme activity,inhibitor,,0.1 µM,inhibition,3.82%
